This is one part of a sample in which hits are shown more often than they occur.
CHOP UPR activ: apoptotic UPR (CHOP) activation | CHO-CHOP luciferase reporter, luminescence; percent of tunicamycin response over DMSO baseline | activation, % at 10 µM | 0.34% of 330,000 active;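 active = at 10 µM dose, activation of 40% or more, normalized to positive control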;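 note: 100% = tunicamycin at 10 µg/mL and 0% = DMSO alone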
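Assay system: CHO-CHOP cells, stable luciferase reporter of PERK-eIF2a-CHOP signalling / Buffer or medium: F12 plus 10% serum / Compound dosing: one dose, 10 µM in 0.5% DMSO / Times: 6 h compound treatment, 37 °C / Technique: luciferase luminescence / Read-out: % reporter activation, DMSO baseline versus tunicamycin full activation / Benchmarks: tunicamycin and DMSO controls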
CHOP inhibitor: inhibitors of CHOP induction in ER stress response; CHO-K1 CHOP-promoter luciferase, tunicamycin-induced, 15-18 h; inhibition, % at 10 µM; 3.8% of 220,000 active; AID 2732;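 active = compounds that reduced the stress-induced luciferase reporter signal by more than about 70% of percent inhibition, limit read from the data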;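 note: 0% = tunicamycin plus vehicle and 100% = wells without tunicamycin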
GAA850 FXN act: increases GAA850 frataxin promoter reporter activity; 0.56% of 360,000 active; activation, % at 6 µM; AID 540364; HEK293 lucGAA850 FXN promoter luciferase reporter, 24 h; percent of 10 µM SAHA response;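 active = activation above the average of all compounds screened plus 3 SD, cutoff fixed separately per campaign, cut at about 7.5% in these data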;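 note: 0% = DMSO wells and 100% = 10 µM SAHA wells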
XBP1 UPR activ: activators of adaptive arm of unfolded protein response (XBP1); CHO-XBP1 luciferase reporter, IRE1-XBP1 UPR activation, luminescence; percent of tunicamycin response, DMSO as zero; AID 463104; activation, % at 20 µM; 0.33% of 330,000 active;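 active = versus positive control, 20 µM dose yields 30% or more activation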;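 note: 100% = tunicamycin at 10 µg/mL and 0% = DMSO only wells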
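Assay system: IRE1-XBP1 luciferase reporter CHO line. Input: 1000 cells/well. Buffer or medium: F12 with 10% serum. Doses: 20 µM, 1% DMSO. Times: overnight seeding at 37 °C, 6 h compound treatment at 37 °C. Technique: Steady-Glo luciferase glow luminescence, 10 min after reagent addition.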
Numbers without * were called inactive; nt = no result shown; ! = not confirmed by another sample.

SMILES	CHOP UPR activ	CHOP inhibitor	GAA850 FXN act	XBP1 UPR activ
CCN(CC)CCNC(=O)c1ccc(N2CCCCC2)c(NS(=O)(=O)c2ccc(C)cc2)c1	-2	72*	0	0
CC1=NNC(=O)/C1=C\c1cn(-c2ccccc2)nc1-c1ccc(Cl)cc1	-10	108*	1	-6
Cc1ccc(C)c(OCC(O)CN2CCC(CN3C(=O)c4cccc5cccc(c45)C3=O)CC2)c1 (centres undefined)	3	76*	0	-3
CC(C)Cc1nnc(NC(=O)Nc2ccccc2)s1	2	70*	5	1
CCCCNS(=O)(=O)c1cccc(NC(=O)[C@@H]2O[C@H](CO)[C@@H](O)[C@H]2O)c1	nt	nt	-2	nt
COc1ccccc1/C=C/C=N/n1c(C2CCCCC2)n[nH]c1=S	2	94*	2	3
COC(=O)[C@]1(Cc2ccccc2)N[C@H](CN(C)C(=O)Nc2ccc(C(F)(F)F)cc2)[C@@H]2C(=O)N(Cc3ccccc3)C(=O)[C@@H]21	6	nt	-2	1
Cc1sc(NC(=O)/C=C/C(=O)O)c(C(N)=O)c1-c1ccc(C(C)(C)C)cc1	0	-8	3	-1
CCCCc1oc2ccccc2c1C(=O)c1cc(I)c(OCCN(CC)CC)c(I)c1	3	86*!	2	-6
COc1ccc2[nH]c(=O)c(CN(Cc3nnnn3Cc3ccco3)C3CCCCC3)cc2c1	-2	3	1	-5
COc1ccc(C(C)=O)cc1CN1C(=O)C(C)ON=C1c1cccc(C(F)(F)F)c1 (centres undefined)	nt	nt	-2	nt
COc1ccc(N/C=C(\C#N)c2ccc(OCCCF)cc2)cc1	0	8	1	0
COc1ccc([C@@H]2[C@@H]3C(=O)N(C(C)(C)C)C(=O)[C@@H]3[C@]3(Cc4ccc(Cl)cc4)C(=O)N(c4ccc(OC)cc4)C(=O)N23)cc1	4	nt	0	6
Cc1ccc(NCc2nnc(SCC(N)=O)o2)c(C)c1	-1	-3	1	-3
CN(C)c1ccc(/C=C/c2ccc3ccccc3n2)cc1	nt	78*	-12	nt
CCOc1c(Br)ccc2c1sc1nc[nH]c(=O)c12	-1	93*	1	2
CC(=O)O/N=C(/c1nonc1N)N1CCN(c2ccc([N+](=O)[O-])cc2Cl)CC1	0	39	1	1
COc1ccc(Nc2nc(Cl)nc(N3CCN(c4ccc(OC)cc4)CC3)n2)cc1	2	93*	nt	-3
CCOC(=O)/C(C#N)=C1/C=C(C)NC(c2ccccc2O)=N1	-1	29	-2	1
O=C(NCc1cccc(C(F)(F)F)c1)c1ccc2sc(C3=C[C@@H](O)[C@@H](O)[C@@H](CO)O3)nc2c1	nt	nt	1	nt
CCc1nc2ccc(C(=O)NCCOc3ccc(OC)cc3)cn2c1N(CC)CCOC	nt	nt	-2	nt
O=c1ccc2c(ccc3ncccc32)o1	nt	nt	-1	nt
CCNC(=O)C1(C)CCN(Cc2ccccc2C#N)C1 (centres undefined)	nt	nt	0	nt
CCCCOc1ccc(C(C)NC(=O)CCS(=O)(=O)Cc2ccccc2F)cc1 (centres undefined)	1	71*	0	-2
CCNC(=O)N(C)c1c(CC)nc2ccc(C(=O)N3CCN(S(=O)(=O)CC)CC3)cn12	nt	nt	0	nt
SMILES	CHOP UPR activ	CHOP inhibitor	GAA850 FXN act	XBP1 UPR activ
CC1Oc2ccccc2N(Cc2ccccc2Cl)C1=O (centres undefined)	4	89*	0	2
FC(F)(F)c1cc(-c2ccccc2)nc(NCc2cccnc2)n1	1	85*	1	-2
O=C(CNCC1CCCCC1)Nc1ccc(OC(F)(F)F)cc1	-1	91*	1	1
NC(=O)C(c1ccc(Cl)cc1)c1ccc(Sc2ccc(Cl)cc2)nn1 (centres undefined)	-1	83*	-1	-3
Cn1c(SCc2ccccc2Cl)nc(C(F)(F)F)cc1=O	1	74*	3	4
O=C(C[C@H]1C(=O)N(c2ccccc2)C[C@@H]1Cc1ccccc1)Nc1ccccc1	nt	nt	-1	nt
Cc1ccc(OCCN2CCN(CC(O)Cn3c4ccccc4c4ccccc43)CC2)cc1 (centres undefined)	2	96*	nt	6
COc1cccc(C(O)c2nc(-c3ccc(Cl)cc3)cs2)c1 (centres undefined)	nt	nt	-1	nt
Oc1ccc(/C=N/n2c3ccccc3c3ccccc32)cc1	1	91*	-3	-3
CCn1c(=O)cc(OCC(=O)N2CCCCCC2)c2ccccc21	-2	1	0	2
CC(=O)N1N=C(c2ccco2)CC1c1cccs1 (centres undefined)	-1	-2	3	-1
CC1(C(=O)Nc2ccc3c(c2)OCO3)CCN1C(=O)CCC1CCCC1 (centres undefined)	nt	nt	2	nt
COc1ccc(C(C)(O)c2nc(-c3ccc(OC)nc3)cs2)cc1 (centres undefined)	nt	nt	0	nt
COc1ccc(NC(=O)N(CCN2CCCC2)Cc2cc3cc(OC)c(OC)cc3[nH]c2=O)cc1	0	78*	2	4
CCOC(=O)NC(NCCc1ccccc1)(C(F)(F)F)C(F)(F)F	1	70*	-2	-4
COc1ccc(C)cc1Nc1nc(N)c2cc(OC)c(OC)cc2n1	0	nt	-2	7
Cc1nn(-c2nnc(NCc3ccccc3)nn2)c(C)c1Br	1	73*	1	0
O=C(OCc1cn([C@H]2CN(C(=O)C3CCCCC3)[C@@H](c3ccc(Cl)cc3)C[C@@H]2O)nn1)c1ccccc1	nt	nt	0	nt
O=C1NCCN1Cc1ccc(F)cc1	-1	27	2	-1
O=S1(=O)C[C@@H](N2CCN(c3ccccn3)CC2)[C@H](COCc2ccccc2)N1	nt	nt	1	nt
Cc1cccc(C)c1NC(=O)CSc1nnc([C@H](C)NC(=O)OC(C)(C)C)o1	-1	79*	1	-2
O=C1c2cccc3cccc(c23)C(=O)N1OS(=O)(=O)c1ccc(Cl)cc1	-4	63	0	-5
CCCc1nc2sc(C(=O)OCC)c(N)c2c2c1COC(C)(C)C2	3	81*	0	-3
CC1=CC2=NC(=O)/C(=C\c3ccc(-c4ccc(Cl)cc4)o3)C(=N)N2O1	nt	93*	nt	nt
C[C@H](CO)N1C[C@H](C)[C@@H](CN(C)C(=O)Nc2ccccc2)Oc2ncc(-c3ccc(C#N)cc3)cc2C1=O	nt	nt	-4	nt
O=C(CN(CCO)Cc1ccccc1)N1CCN(S(=O)(=O)c2ccccc2)CC1	nt	nt	0	nt
COc1ccc(C(C)=NOC(=O)c2c(-c3ccccc3Cl)noc2C)cc1CN1CCOCC1	nt	nt	-2	nt
COc1ccccc1C(O)c1ncc(-c2ccccc2C)[nH]1 (centres undefined)	nt	nt	1	nt
CN1CCN(CCCN2c3ccccc3Sc3ccc(C(F)(F)F)cc32)CC1	-1	96*!	-1	-1
O=S(=O)(Nc1ccc(N=Nc2ccccc2)cc1)c1ccccc1	1	95*	0	-1
